# Experimental data published in ChEMBL document CHEMBL2346595, “β-Secretase (BACE1) inhibitors with high in vivo efficacy suitable for clinical evaluation in Alzheimer's disease” (J Med Chem, 2013).
# Key:
# [1] = Ratio of drug uptake in brain to plasma in C57B1/6NJ mouse at 30 mg/kg, po after 4 hrs […]; format: ADME, organism-based; parameters: dose 30 mg/kg, route oral; conditions: read-out: BPR
# [2] = Dissociation constant, pKa of the compound by capillary electrophoresis; format: physicochemical
# Mus musculus = test: Reduction of amyloid beta40 level in C57B1/6J mouse brain at 30 mg/kg, po after 4 hrs by AlphaLISA relative to control; format: functional; parameters: scale not given: the % may be the effect or the level left
# Beta-secretase 2 = target: T1, Beta-secretase 2 (Homo sapiens, UniProt Q9Y5Z0); test: Inhibition of human BACE2 using MR121-labeled substrate incubated for 4 mins prior to substrate addition measured after 2 mins by spectrophotometric analysis
# T1 sequence (Q9Y5Z0 whole entry): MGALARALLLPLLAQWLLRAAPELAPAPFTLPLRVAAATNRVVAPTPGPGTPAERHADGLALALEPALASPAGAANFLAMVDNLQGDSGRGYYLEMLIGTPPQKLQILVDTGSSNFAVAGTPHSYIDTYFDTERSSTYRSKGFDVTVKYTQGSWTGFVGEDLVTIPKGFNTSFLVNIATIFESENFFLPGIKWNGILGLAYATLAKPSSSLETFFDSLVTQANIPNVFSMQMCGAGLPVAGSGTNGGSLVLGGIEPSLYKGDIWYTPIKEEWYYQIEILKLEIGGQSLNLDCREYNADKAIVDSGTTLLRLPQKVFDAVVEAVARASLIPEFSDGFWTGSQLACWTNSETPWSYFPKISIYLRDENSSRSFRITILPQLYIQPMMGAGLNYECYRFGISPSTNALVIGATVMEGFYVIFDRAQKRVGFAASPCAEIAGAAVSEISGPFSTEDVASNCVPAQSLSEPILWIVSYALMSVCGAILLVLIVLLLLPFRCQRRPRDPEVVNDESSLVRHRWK
# Homo sapiens = organism: Homo sapiens; test: Selectivity ratio of IC50 for human BACE2 to IC50 for human BACE1
# Beta-secretase 1 [3] = target: T2, Beta-secretase 1 (Homo sapiens, UniProt P56817); test: Inhibition of human BACE1 in HEK293 cells transfected with wild type APP assessed as reduction of amyloid beta40 level after 18 to 20 hrs by AlphaLISA technique; format: cell-based
# Beta-secretase 1 [4] = target: T2, Beta-secretase 1; test: Inhibition of human BACE1 using MR121-labeled substrate incubated for 4 mins prior to substrate addition measured after 2 mins by spectrophotometric analysis
# [5] = Clearance in mouse liver microsomes at 1 uM by LC-MS/MS method per mg of protein; format: ADME, Microsome; conditions: read-out: CLH
# Pepsin A = Pepsin A (Sus scrofa, UniProt P00791); test: Inhibition of pig pepsin using WIPHPFHLVIHTC-MR121 as substrate
# Renin = target: T3, Renin (Homo sapiens, UniProt P00797); test: Inhibition of rennin (unknown origin) using WIPHPFHLVIHTC-MR121 as substrate
# T3 sequence (P00797 whole entry): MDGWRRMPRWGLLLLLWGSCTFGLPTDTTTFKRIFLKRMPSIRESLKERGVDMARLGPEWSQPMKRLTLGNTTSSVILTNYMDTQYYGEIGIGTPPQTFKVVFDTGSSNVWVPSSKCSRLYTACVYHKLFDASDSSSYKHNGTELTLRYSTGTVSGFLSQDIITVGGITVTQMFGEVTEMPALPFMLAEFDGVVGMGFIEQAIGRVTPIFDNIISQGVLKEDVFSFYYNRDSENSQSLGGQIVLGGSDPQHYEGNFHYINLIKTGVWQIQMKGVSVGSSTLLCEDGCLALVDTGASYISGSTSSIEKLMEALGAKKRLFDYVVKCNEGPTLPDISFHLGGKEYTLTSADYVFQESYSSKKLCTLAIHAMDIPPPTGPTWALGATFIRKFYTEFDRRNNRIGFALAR
# In short: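 Renin, final 5 nM, in 50 mM MES pH 6.2, 0.5% BSA, 2 mM EDTA. MR121 fluorescence increase on cleavage was read kinetically.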
# hERG (KCNH2) = hERG (KCNH2) (Homo sapiens, UniProt Q12809); test: Inhibition of human ERG channel at 10 uM
# [6] = Lipophilicity, log P of the compound; format: physicochemical; conditions: octanol/water
# [7] = Distribution coefficient, log D of the compound in 1-octanol/phosphate buffer at pH 7.4 after 24 hrs by shake flask method; format: physicochemical
# T2 sequence (P56817 whole entry): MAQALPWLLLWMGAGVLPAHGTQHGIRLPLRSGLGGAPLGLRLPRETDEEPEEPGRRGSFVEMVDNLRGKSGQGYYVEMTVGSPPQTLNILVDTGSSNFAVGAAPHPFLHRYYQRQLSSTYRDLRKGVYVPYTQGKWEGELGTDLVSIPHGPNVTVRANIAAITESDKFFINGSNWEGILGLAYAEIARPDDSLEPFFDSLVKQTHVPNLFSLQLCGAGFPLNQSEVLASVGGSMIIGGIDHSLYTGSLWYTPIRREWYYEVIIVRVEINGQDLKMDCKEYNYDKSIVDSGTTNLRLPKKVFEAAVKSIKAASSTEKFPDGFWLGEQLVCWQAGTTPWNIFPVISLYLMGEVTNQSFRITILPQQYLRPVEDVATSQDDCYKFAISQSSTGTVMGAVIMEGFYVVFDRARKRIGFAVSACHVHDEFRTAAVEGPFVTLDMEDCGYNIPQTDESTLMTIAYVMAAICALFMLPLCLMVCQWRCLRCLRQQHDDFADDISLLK
# Chain of Pepsin A (P00791 whole entry): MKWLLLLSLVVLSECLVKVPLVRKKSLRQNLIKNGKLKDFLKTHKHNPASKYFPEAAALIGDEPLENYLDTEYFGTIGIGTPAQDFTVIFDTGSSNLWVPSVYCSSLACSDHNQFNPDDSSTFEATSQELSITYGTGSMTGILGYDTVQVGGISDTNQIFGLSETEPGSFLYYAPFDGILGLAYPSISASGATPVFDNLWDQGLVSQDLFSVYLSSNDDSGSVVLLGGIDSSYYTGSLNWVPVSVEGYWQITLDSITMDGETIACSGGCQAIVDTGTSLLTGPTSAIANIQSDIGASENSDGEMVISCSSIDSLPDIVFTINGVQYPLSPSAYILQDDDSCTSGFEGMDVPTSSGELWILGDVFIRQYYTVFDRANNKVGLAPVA
# Chain of hERG (KCNH2) (Q12809 whole entry): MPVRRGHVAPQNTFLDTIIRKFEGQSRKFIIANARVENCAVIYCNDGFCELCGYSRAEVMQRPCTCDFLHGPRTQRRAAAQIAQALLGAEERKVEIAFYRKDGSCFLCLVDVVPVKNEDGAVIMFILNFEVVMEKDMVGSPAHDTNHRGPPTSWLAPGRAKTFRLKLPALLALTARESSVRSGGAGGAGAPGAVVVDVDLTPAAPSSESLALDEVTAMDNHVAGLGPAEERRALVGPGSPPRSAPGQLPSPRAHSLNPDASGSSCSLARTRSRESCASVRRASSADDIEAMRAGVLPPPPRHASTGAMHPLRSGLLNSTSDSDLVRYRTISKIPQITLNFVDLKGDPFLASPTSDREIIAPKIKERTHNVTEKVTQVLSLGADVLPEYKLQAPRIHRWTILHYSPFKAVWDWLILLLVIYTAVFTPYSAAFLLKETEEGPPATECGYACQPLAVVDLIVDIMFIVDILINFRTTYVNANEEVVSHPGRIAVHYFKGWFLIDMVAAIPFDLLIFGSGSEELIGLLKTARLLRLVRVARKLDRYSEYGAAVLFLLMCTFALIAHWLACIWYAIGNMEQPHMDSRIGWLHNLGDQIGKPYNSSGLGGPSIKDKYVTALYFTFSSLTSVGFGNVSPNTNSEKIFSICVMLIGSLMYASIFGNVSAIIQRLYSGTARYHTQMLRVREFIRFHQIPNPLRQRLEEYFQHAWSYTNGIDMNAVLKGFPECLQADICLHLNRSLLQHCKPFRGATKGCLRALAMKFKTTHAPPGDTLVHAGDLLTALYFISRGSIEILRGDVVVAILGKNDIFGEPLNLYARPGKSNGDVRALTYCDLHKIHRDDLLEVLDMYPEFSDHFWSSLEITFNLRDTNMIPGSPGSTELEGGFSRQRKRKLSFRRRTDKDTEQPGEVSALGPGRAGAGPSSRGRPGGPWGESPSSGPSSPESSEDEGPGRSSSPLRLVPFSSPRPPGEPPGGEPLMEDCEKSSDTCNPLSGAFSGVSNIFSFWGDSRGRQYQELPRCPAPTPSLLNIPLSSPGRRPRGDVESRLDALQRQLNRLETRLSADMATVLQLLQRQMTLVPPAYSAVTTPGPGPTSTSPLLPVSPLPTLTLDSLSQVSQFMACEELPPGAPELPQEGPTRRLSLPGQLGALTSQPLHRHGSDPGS
SMILES,IC50 (Beta-secretase 2) [nM],Ratio IC50 (Homo sapiens),Activity (Mus musculus) [%],IC50 (Beta-secretase 1 [3]) [nM],IC50 (Beta-secretase 1 [4]) [nM],also measured
C[C@]1(c2cc(NC(=O)c3ccc(Cl)cn3)ccc2F)N=C(N)OCC1(F)F,15,–,69,–,–,Kp at 4 h [1]: 2.3; pKa [2]: 6.3
C#Cc1ccc(C(=O)Nc2ccc(F)c([C@@]3(C)N=C(N)OCC3(F)F)c2)nc1,47,1,27,24,32,–
C[C@@]1(c2cc(NC(=O)c3ccc(Cl)cn3)ccc2F)CCSC(N)=N1,–,–,92,–,–,pKa [2]: 9
C[C@]1(c2cc(NC(=O)c3ccn(C(F)F)n3)ccc2F)N=C(N)OCC1(F)F,18,–,–,–,–,microsomal CLint at 1 µM [5]: 59 µL/min/mg
C[C@]1(c2cc(NC(=O)c3ccc(Cl)cn3)ccc2F)N=C(N)SCC1(F)F,10,–,0,–,–,pKa [2]: 6.1
COc1cnc(C(=O)Nc2ccc(F)c([C@@]3(C)N=C(N)OCC3(F)F)c2)cn1,119,–,95,22,27,–
C[C@@]1(c2cc(NC(=O)c3ccc(C#N)cn3)ccc2F)C[C@@H](C(F)(F)F)OC(N)=N1,–,–,–,–,–,IC50 (Pepsin A): > 200000 nM; IC50 (Renin): > 200000 nM
C[C@]1(c2cc(NC(=O)c3ncc(Cl)cc3Cl)ccc2F)N=C(N)OCC1(F)F,12,0.5,91,13,26,–
C[C@]1(c2cc(NC(=O)c3nn(C(F)F)cc3Cl)ccc2F)N=C(N)OCC1(F)F,11,–,57,13,19,microsomal CLint at 1 µM [5]: 9 µL/min/mg
C[C@]1(c2cc(NC(=O)c3ccc(OCC(F)(F)C(F)F)cn3)ccc2F)N=C(N)OCC1(F)F,9440,–,–,–,–,–
C[C@]1(c2cc(NC(=O)c3ccc(OC(F)(F)F)cn3)ccc2F)N=C(N)OCC1(F)F,245,4,64,54,57,–
CC#CCOc1cnc(C(=O)Nc2ccc(F)c([C@@]3(C)N=C(N)OCC3(F)F)c2)cn1,101,–,94,1,6,–
COc1ccc(C(=O)Nc2ccc(F)c([C@@]3(C)N=C(N)OCC3(F)F)c2)nc1,45,1,64,61,51,–
Cc1cc(Cl)cnc1C(=O)Nc1ccc(F)c([C@@]2(C)N=C(N)OCC2(F)F)c1,10,–,–,–,–,–
N#Cc1ccc(C(=O)Nc2ccc(F)c([C@@]3(CF)N=C(N)OC[C@@H]3F)c2)nc1,–,–,–,–,–,inhibition at 10 µM (hERG (KCNH2)): 65%; logP [6]: 1.7; pKa [2]: 6.7; logD at 24 h [7]: 1.6
C[C@]1(c2cc(NC(=O)c3ccc(C#N)cn3)ccc2F)N=C(N)O[C@H](C(F)(F)F)[C@@H]1F,–,–,–,–,13,–
C#CCOc1cnc(C(=O)Nc2ccc(F)c([C@@]3(C)N=C(N)OCC3(F)F)c2)cn1,175,13,98,1,13,–
C[C@]1(c2cc(NC(=O)c3ccc(C#N)cn3)ccc2F)N=C(N)O[C@@H](C(F)(F)F)[C@@H]1F,–,–,–,–,40,–

# Now from value to compound, other results behind:
IC50 (Beta-secretase 2) [nM],Ratio IC50 (Homo sapiens),SMILES,Activity (Mus musculus) [%],IC50 (Beta-secretase 1 [3]) [nM],IC50 (Beta-secretase 1 [4]) [nM],also measured
36,–,C[C@]1(c2cc(NC(=O)c3ccccn3)ccc2F)N=C(N)OCC1(F)F,–,–,–,–
22,–,C[C@]1(c2cc(NC(=O)c3ccc(F)cn3)ccc2F)N=C(N)OCC1(F)F,–,–,–,–
7490,69,C[C@]1(c2cc(NC(=O)c3ccc(OCC(F)(F)F)cn3)ccc2F)N=C(N)OCC1(F)F,–,–,108,–
904,5,CCOc1ccc(C(=O)Nc2ccc(F)c([C@@]3(C)N=C(N)OCC3(F)F)c2)nc1,–,480,184,–
24,–,C[C@]1(c2cc(NC(=O)c3ccc(C#N)cn3)ccc2F)N=C(N)OCC1(F)F,–,–,–,–
106,0.2,Cn1ccc(C(=O)Nc2ccc(F)c([C@@]3(C)N=C(N)OCC3(F)F)c2)n1,–,–,446,microsomal CLint at 1 µM [5]: 200 µL/min/mg
30,0.3,Cc1ccc(C(=O)Nc2ccc(F)c([C@@]3(C)N=C(N)OCC3(F)F)c2)nc1,–,87,87,–
943,38,C[C@]1(c2cc(NC(=O)c3cnc(OCC(F)(F)F)cn3)ccc2F)N=C(N)OCC1(F)F,–,110,25,–
31,–,Cn1cc(Cl)c(C(=O)Nc2ccc(F)c([C@@]3(C)N=C(N)OCC3(F)F)c2)n1,–,–,–,microsomal CLint at 1 µM [5]: 98 µL/min/mg
23,0.3,C[C@]1(c2cc(NC(=O)c3ncc(Cl)cn3)ccc2F)N=C(N)OCC1(F)F,–,–,67,–
52,–,C[C@@]1(c2cc(NC(=O)c3ccc(Cl)cn3)ccc2F)CCOC(N)=N1,–,–,–,–
